HCV core dimer: HCV core protein dimerization inhibition | 0.33% of 300,000 active | inhibition, % at 5 µM | TR-FRET GST/Flag-core106 dimerization, 1536-well | AID 1899;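 active = inhibition above the mean of all tested compounds plus 3 SD, set per screening campaign, cut at about 45% in these data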
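Assay system: tagged HCV core106 pair (GST and Flag); medium: KF-containing HEPES buffer, pH 7.45, DTT, CHAPS, BSA; also added: Eu donor and XL665 acceptor anti-tag antibodies; dosing: 5 µM single dose; timing: compound-protein-antibody incubation 4 h at 22.5 °C; signal: TR-FRET 671 and 617 nm emission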
ZTA counter: ZTA (EBV) inhibition in EBNA-1 counter-screen; P03206; ZTA-DNA binding, fluorescence polarization; inhibition, % at 11 µM; 0.15% of 320,000 active; in the data active = inhibition above about 33%
Target sequence (P03206 whole entry, looked up): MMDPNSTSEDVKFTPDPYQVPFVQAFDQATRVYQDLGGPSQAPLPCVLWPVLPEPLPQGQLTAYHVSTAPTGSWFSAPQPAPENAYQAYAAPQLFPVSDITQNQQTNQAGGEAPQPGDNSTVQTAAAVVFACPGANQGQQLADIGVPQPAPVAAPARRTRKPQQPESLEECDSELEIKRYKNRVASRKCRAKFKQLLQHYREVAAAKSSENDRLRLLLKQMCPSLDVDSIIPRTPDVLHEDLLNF
HCV NS3 hel inh: blocks Hepatitis C virus NS3 helicase unwinding; NS3 helicase DNA unwinding, Cy5 molecular beacon fluorescence; inhibition, % at 10.9 µM; 0.56% of 290,000 active;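 active = inhibition above the mean of all tested compounds plus 3 SD, set per campaign, cut at about 35% in these data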;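 note: 0% = DMSO wells and 100% = thioflavine S control wells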
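Assay system – hepatitis C virus NS3 helicase domain fragment enzyme · Buffer or medium – MOPS pH 6.5, MgCl2, DTT, Tween20, BSA · Reagent – Cy5/quencher beacon DNA duplex and ATP to start · Compound – single 10.9 µM dose · Timing – 1 h at 25 °C · Technique – Cy5 beacon fluorescence read at start and 1 h · Measure – % inhibition of unwinding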
EBNA-1 inhibitor: blocks EBNA-1 binding to DNA; inhibition, % at 14.8 µM; AID 1950; EBNA-1 DNA binding, fluorescence polarization; 0.34% of 300,000 active; in the data active = inhibition above about 28%
An asterisk follows results filed as active; . = not tested or not shown; + = active, no number. Rows were chosen to be rich in hits. Some 1.2% of all compounds tested hit in one or more screens of this group.

SMILES | HCV core dimer | ZTA counter | HCV NS3 hel inh | EBNA-1 inhibitor
CC1CCN(C(=O)c2ccc(SCc3ccccc3F)c([N+](=O)[O-])c2)CC1 | 7 | -6 | 5 | 38*
Cc1cc(C)n2nc(C(=O)Nc3ccc4c(c3)OCO4)nc2n1 | 47* | 7 | 1 | -4
CS(=O)(=O)c1ccc2nc(NC(=O)CCC(=O)c3cccs3)sc2c1 | 74* | 2 | -1 | 1
CCCC(=O)Nc1c(C)n[nH]c1C | -1 | 10 | -3 | 7
O=C(NCCN1CCOCC1)C1CC(=O)N(c2ccc(Cl)cc2)C1 (stereo not drawn) | -19 | -19 | 12 | -4
CCN1C(=O)c2cccc3c(S(=O)(=O)Nc4ccccc4)ccc1c23 | 6 | 2 | -11 | 9
O=C(CN1C(=O)c2ccccc2C1=O)Nc1sc2c(c1C(=O)NCc1ccco1)CCCC2 | 64* | 0 | 12 | 3
COc1ccccc1N1CCN(C(=O)c2cc3c(s2)CCC3)CC1 | 74* | 16 | 7 | 3
CCc1cccc(OCC(=O)Nc2ccccc2N2CCCC2)c1 | 0 | 3 | . | -1
CCc1nn2c(=O)cc(COc3ccc(/C=C4\C(=N)N5N=C(C)SC5=NC4=O)cc3)nc2s1 | 47* | 10 | 12 | 8
COc1cc(-c2nc3n(n2)C(c2ccncc2)C2=C(CCCC2=O)N3)cc(OC)c1OC (stereo not drawn) | 12 | 18 | 2 | 11
CCN(CC(=O)Nc1ccc(OC)cc1)C(=O)Cc1cccs1 | 52* | 3 | . | 0
O=C(NN1C(=O)/C(=C/C=C/c2ccccc2)SC1=S)c1ccncc1 | 49* | 8 | 26 | -16
c1ccc(CSc2nc3ncncc3[nH]2)cc1 | 1 | 17 | 0 | 0
COc1ccc(OCC(=O)Nc2ccc3c(c2)nc(CCN2CCOCC2)n3C)cc1 | 1 | -8 | 0 | 8
Cc1ccc(-c2nc3ccccc3[nH]2)cc1NC(=O)c1ccco1 | -6 | -2 | -5 | -4
CC1(C)CC(=O)C=C(Nc2cccc(Cl)c2Cl)C1 | -2 | -2 | . | 7
COC(=O)c1ccc2c(=O)[nH]c(CN3c4ccccc4CC3C)nc2c1 (stereo not drawn) | 25 | 4 | 1 | -10
CC1(C)OCC(C2CC(c3ccccc3)NS(=O)(=O)O2)O1 (stereo not drawn) | -4 | 16 | 13 | 8
COc1ccc2[nH]c(=O)c(CN(C3CCCCC3)C(c3nnnn3Cc3ccco3)C(C)C)cc2c1 (stereo not drawn) | 70* | -1 | 32 | 1
CC(C)c1onc(C(=O)N(C)Cc2ccccc2)c1[N+](=O)[O-] | 0 | 39* | -3 | 9
CCc1cc2cc3c(cc2nc1SCC(=O)Nc1cc(C)on1)OCO3 | 111* | 4 | 10 | 1
O=S(=O)(/C=C/c1ccccc1)N1CCOCC1 | 5 | -3 | -3 | 1
CN(CC(=O)Nc1cccc(F)c1)C(=O)c1cccc(-n2cccc2)c1 | 64* | -4 | . | -15
CCc1nnc2n1N=C(c1ccc(-c3cc(Cl)ccc3Cl)o1)CS2 | 61* | 9 | 9 | -16
SMILES | HCV core dimer | ZTA counter | HCV NS3 hel inh | EBNA-1 inhibitor
O=C(NCCCO)Nc1ccc2nc(-c3ccco3)c(-c3ccco3)nc2c1 | 40 | 58* | 33 | 1
CC(=O)Nc1cccc(OCCCNC(=O)C2CCC2)c1 | 3 | 23 | 6 | 2
Cc1ccc2nc3c(cc(C(=O)NCc4ccco4)c(=N)n3Cc3ccco3)c(=O)n2c1 | 70* | -3 | 12 | -11
COc1ccc(/C=C/C(=O)NC(=S)Nc2ccc(S(=O)(=O)N=C(N)N)cc2)cc1OC | 20 | 40* | 8 | 58*
O=C(NCc1ccco1)c1ccc(S(=O)(=O)N2CCOCC2)cc1 | 48* | 19 | 21 | 4
O=C(O)c1ccc(NC(=S)NC(=O)c2ccc3ccccc3c2)cc1 | -1 | -3 | 10 | -7
O=S(=O)(Nc1nc2ccccc2nc1N1CCN(CCO)CC1)c1cc(F)ccc1F | . | 16 | . | .
CCCCC1=CC2=C(c3ccco3)C(=O)C(C)(OC(=O)c3ccc(OC)cc3)C(=O)C2=CN1Cc1ccccc1 (stereo not drawn) | 15 | -16 | . | -9
N#Cc1c(NC(=O)c2ccc(Cn3cc(Br)cn3)o2)sc2c1CCCCC2 | 14 | 16 | -4 | -4
CC(=O)NC(NC(=S)N1CCCCCC1)C(Cl)(Cl)Cl (stereo not drawn) | -9 | -22 | 0 | -6
CC(=O)C1=C(C)NC(SCSc2ccccc2)=C(C#N)C1c1cccnc1 (stereo not drawn) | 9 | -12 | -5 | -8
COc1ccc(NC(=O)CCCNC(=O)Cn2cnc3sc(C)c(C)c3c2=O)cc1OC | -13 | -15 | 18 | 3
COc1ccc(-n2c(C)cc(-c3csc(NC(=O)c4ccc(S(=O)(=O)N(C)C)cc4)n3)c2C)cc1 | 53* | 5 | 17 | -4
COc1ccccc1N1CCN(CC(=O)Nc2ccc(-n3cnnn3)cc2)CC1 | -2 | 0 | -16 | -3
CCN1CC2([N+](=O)[O-])C=CC(=O)C([N+](=O)[O-])(C1)C2CC(=O)c1ccccc1 (stereo not drawn) | 54* | -12 | 9 | -1
Cc1ccc2c(c1)c(=O)c1c3n2CCN(C(=O)CCl)C3CC1 (stereo not drawn) | 47* | 10 | 1 | 2
Cc1c2cnn(CC(=O)Nc3c(F)c(F)cc(F)c3F)c(=O)c2c(C)n1Cc1ccccc1F | 55* | -11 | 17 | -5
O=C(CN1CCN(S(=O)(=O)c2ccccc2)CC1)N1CCc2ccccc21 | . | -4 | . | .
CCCc1cc(=O)[nH]c(SCC(=O)c2ccc3c(c2)NC(=O)CO3)n1 | -3 | 3 | -10 | 1
COc1ccc(/C=C2\SC(=S)N(c3cccnc3)C2=O)cc1 | 3 | 11 | -4 | 0
C=CCN(CC=C)S(=O)(=O)c1ccc(NC(=S)NC(=O)/C=C/c2cccc3ccccc23)cc1 | 56* | -4 | 5 | 11
COc1ccc(C(CNC(=O)c2ccc(-c3cccc(C(F)(F)F)c3)o2)N2CCOCC2)cc1 (stereo not drawn) | 1 | -5 | . | -5
O=C(O)c1ccccc1-c1ccc(/C=C/c2cc(C(F)(F)F)[nH]c(=O)n2)o1 | . | . | 15 | .
Cc1ccc(CSc2nnc(SCC(=O)N/N=C/C=C/c3ccco3)s2)cc1 | 40 | 16 | 18 | 26
Cc1ccc(C(=O)Nc2nc(-c3ccc([N+](=O)[O-])cc3)cs2)o1 | 52* | -1 | -8 | 5
CCCN(CCC)C(=O)c1cc(-c2ccc3c(c2)OCO3)nc2ccccc12 | 56* | 12 | 10 | -1
Cc1ccc(C2C(C#N)=C(N)Oc3c2sc2ccccc32)o1 (stereo not drawn) | 80* | -7 | 9 | 3
